One assay relates to Leishmania donovani. Put plainly: In vitro antiparasitic activity against Leishmania donovani was tested by sigmoidal regression analysis. It is filed as functional. The gist of the method: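 Mouse peritoneal macrophages (female CD1, starch-elicited, harvested 24 h) infected with L. donovani amastigotes (strain MHOM/ET/67/L82, hamster spleen) or T. cruzi Y-strain trypomastigotes (5:1, from MDCK overlay). Infected cells exposed to a 3-fold dilution series in quadruplicate for 5 days (L. donovani) or 3 days (T. cruzi). Giemsa-stained slides scored for % macrophages cleared of amastigotes versus untreated cultures. ED50 by sigmoidal regression.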

In assay [1] the target is Trypanothione reductase (Trypanosoma cruzi) (UniProt P28593). Put plainly: The second order rate constant of the TcTR (Trypanosoma cruzi trypanothione reductase) catalyzed […]. The method in brief: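 Recombinant TcTR (0.6 U) in 20 mM Hepes, 1 mM EDTA, 0.15 M KCl, pH 7.25 at 22 °C, with 200 µM NADPH and naphthoquinone at five concentrations (0–100 µM) in 1% DMSO. NADPH oxidation at 340 nm; intrinsic oxidase rate not subtracted. Km and Vmax from nonlinear Michaelis–Menten fit; kcat and kcat/Km calculated.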

The target is the same in assay [2]. Put plainly: Rate of NADPH oxidation by TcTR in presence of 100 uM NQ was determined in comparison to intrinsic oxidase activity. The gist of the method: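 Quinone reductase activity of recombinant TcTR measured as NADPH oxidation at 340 nm. Buffer was 20 mM Hepes, 1 mM EDTA, 0.15 M KCl, pH 7.25, with 250 µM NADPH at 25 °C. Rate with naphthoquinone (100 µM for line 8, 25 µM for line 9) divided by intrinsic oxidase rate of enzyme plus NADPH alone. Mean of at least two measurements.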

Trypanothione reductase (Trypanosoma cruzi), sequence (P28593 whole entry, looked up): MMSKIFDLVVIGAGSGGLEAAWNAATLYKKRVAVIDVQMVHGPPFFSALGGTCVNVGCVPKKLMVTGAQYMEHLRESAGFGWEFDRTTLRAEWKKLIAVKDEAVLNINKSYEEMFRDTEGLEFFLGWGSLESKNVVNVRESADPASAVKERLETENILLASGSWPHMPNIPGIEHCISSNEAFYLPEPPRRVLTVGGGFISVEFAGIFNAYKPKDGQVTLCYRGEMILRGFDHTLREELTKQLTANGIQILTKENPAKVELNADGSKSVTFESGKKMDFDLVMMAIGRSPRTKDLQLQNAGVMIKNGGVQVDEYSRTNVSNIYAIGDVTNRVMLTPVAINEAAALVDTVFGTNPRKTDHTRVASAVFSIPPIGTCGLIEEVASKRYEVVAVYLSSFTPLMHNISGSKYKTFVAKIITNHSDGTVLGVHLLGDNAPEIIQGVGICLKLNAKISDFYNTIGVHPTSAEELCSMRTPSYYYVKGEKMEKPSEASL

Regarding `CC1=C(CCCC(=O)NCCCCNCCCNC(=O)CCCC2=C(C)C(=O)c3ccccc3C2=O)C(=O)c2ccccc2C1=O`, the ED50 with Leishmania donovani was over 48 µM. Further, the k cat/Km in assay [1] is 2.3 10e4 M-1 s-1.

On to `O=C(O)CCCCCC1=C(CCCCCC(=O)O)C(=O)c2ccccc2C1=O`, for which, in the assay on Leishmania donovani, the ED50 is over 74 µM. On to `CC1=C(CCCCC(=O)NCCCN2CCN(CCCNC(=O)CCCCC3=C(C)C(=O)c4ccccc4C3=O)CC2)C(=O)c2ccccc2C1=O`, for which, in the assay with Leishmania donovani, the ED50 is 31.3 µM. Besides, the k cat/Km in assay [1] was 8.4 10e4 M-1 s-1.

Take `CC1=C(CCCC(=O)NCCCN2CCN(C)CC2)C(=O)c2ccccc2C1=O`: the ED50 with Leishmania donovani is over 76 µM. Moreover, the x fold in assay [2] is 11. For `CC1=C(CCCCC(=O)NCCCCNCCCNC(=O)CCCCC2=C(C)C(=O)c3cccc(O)c3C2=O)C(=O)c2c(O)cccc2C1=O`, the ED50 in the assay with Leishmania donovani was found to be 7.8 µM. Further, in assay [1], the k cat/Km was 13 10e4 M-1 s-1. `CN1CCN(C(=O)CCC2=C(CCC(=O)N3CCN(C)CC3)C(=O)c3c(O)cccc3C2=O)CC1` gave an ED50 in the assay on Leishmania donovani of over 62 µM. The same measure, in the same setting: as for `CC1=C(CCNC(=O)OC(C)(C)C)C(=O)c2ccccc2C1=O`, the figure is 8.8 µM. Take `CC1=C(CCCCCC(=O)NCCCN2CCN(CCCNC(=O)CCCCCC3=C(C)C(=O)c4ccccc4C3=O)CC2)C(=O)c2ccccc2C1=O`: in the assay with Leishmania donovani, the ED50 was 14.3 µM. For the same compound, the k cat/Km in assay [1] is 3.3 10e4 M-1 s-1.

With `CC1=C(CCCCCNC(=O)OC(C)(C)C)C(=O)c2c(O)cccc2C1=O`, the ED50 in the assay on Leishmania donovani is 33.8 µM. For the compound `CC1=C(CCNC(=O)OC(C)(C)C)C(=O)c2c(O)cccc2C1=O`, the ED50 in the assay with Leishmania donovani was found to be 11.8 µM. `CC1=C(CCCCCC(=O)NCCCNCCCNC(=O)CCCCCC2=C(C)C(=O)c3ccccc3C2=O)C(=O)c2ccccc2C1=O`: in the assay on Leishmania donovani, the ED50 turned out to be 22.8 µM. In addition, the k cat/Km in assay [1] is 2.3 10e4 M-1 s-1. Taken in the same sequence, the figures for `CC1=C(CCCCCC(=O)NCCCNCCCNC(=O)CCCCCC2=C(C)C(=O)c3cccc(O)c3C2=O)C(=O)c2c(O)cccc2C1=O` were 10.3 µM and 14.5 10e4 M-1 s-1.

Turning to `CC1=C(CCCCCC(=O)O)C(=O)c2ccccc2C1=O`, the ED50 in the assay with Leishmania donovani stood at 18 µM. Turning to `CC1=C(O)c2ccccc2C(=O)/C1=N\CCCN1CCN(C)CC1`, the x fold in assay [2] is 2. In the case of `CC1=C(CCCC(=O)NCCCNCCCNC(=O)CCCC2=C(C)C(=O)c3ccccc3C2=O)C(=O)c2ccccc2C1=O`, in the assay on Leishmania donovani, the ED50 was over 49 µM. In addition, the k cat/Km in assay [1] is 1.6 10e4 M-1 s-1. Turning to `CC1=C(CCCC(=O)NCCCN2CCN(C)CC2)C(=O)c2c(O)cccc2C1=O`, the ED50 in the assay on Leishmania donovani was found to be 66 µM. Further, the x fold in assay [2] came out at 40.

With `CC1=C(CCC(=O)NCCCNCCCNC(=O)CCC2=C(C)C(=O)c3ccccc3C2=O)C(=O)c2ccccc2C1=O`, the ED50 with Leishmania donovani is over 51 µM. The k cat/Km in assay [1] is 2.3 10e4 M-1 s-1. In turn, `CC1=C(CCCC(=O)N2CCN(C)CC2)C(=O)c2c(O)cccc2C1=O` showed an ED50 in the assay on Leishmania donovani of 82 µM. Further, the x fold in assay [2] came out at 14. In the assay on Leishmania donovani, `CC1=C(CCCCC(=O)O)C(=O)c2ccccc2C1=O` displayed an ED50 of 39 µM. On the same count and under the same terms, as for `O=C(O)CCCC1=C(CCCC(=O)O)C(=O)c2c(O)cccc2C1=O`, the figure is over 87 µM. Take `CC1=C(CCCC(=O)NCCCN2CCN(CCCNC(=O)CCCC3=C(C)C(=O)c4ccccc4C3=O)CC2)C(=O)c2ccccc2C1=O`: in the assay on Leishmania donovani, the ED50 turned out to be 14.7 µM. Besides, the k cat/Km in assay [1] was 4.2 10e4 M-1 s-1. Consider `CC1=C(CCCCCC(=O)NCCCCNCCCNC(=O)CCCCCC2=C(C)C(=O)c3cccc(O)c3C2=O)C(=O)c2c(O)cccc2C1=O`, for which, in the assay on Leishmania donovani, the ED50 worked out at 34.8 µM. The k cat/Km in assay [1] was 13.3 10e4 M-1 s-1. In the assay with Leishmania donovani, `CC1=C(CCCCNC(=O)OC(C)(C)C)C(=O)c2ccccc2C1=O` returned an ED50 of 16.5 µM. The same measure, in the same setting: for `O=C(O)CCC1=C(CCC(=O)O)C(=O)c2c(O)cccc2C1=O` the value was over 93 µM; for `CC1=C(CCCCCNC(=O)OC(C)(C)C)C(=O)c2ccccc2C1=O`, 12.5 µM.

In turn, `CC1=C(CCC(=O)NCCCCNCCCNC(=O)CCC2=C(C)C(=O)c3ccccc3C2=O)C(=O)c2ccccc2C1=O` yielded an ED50 in the assay on Leishmania donovani of over 50 µM. In addition, in assay [1], the k cat/Km was 5.1 10e4 M-1 s-1. Taken in the same sequence, the figures for `CC1=C(CCC(=O)NCCCN2CCN(CCCNC(=O)CCC3=C(C)C(=O)c4cccc(O)c4C3=O)CC2)C(=O)c2c(O)cccc2C1=O` were over 44 µM and 5.1 10e4 M-1 s-1.

`CC1=C(CCCC(=O)NCCCN2CCN(CCCNC(=O)CCCC3=C(C)C(=O)c4cccc(O)c4C3=O)CC2)C(=O)c2c(O)cccc2C1=O` gave an ED50 in the assay on Leishmania donovani of 38.5 µM. Besides, the k cat/Km in assay [1] was 3.5 10e4 M-1 s-1.

`CC1=C(CCCCC(=O)NCCCN2CCN(CCCNC(=O)CCCCC3=C(C)C(=O)c4cccc(O)c4C3=O)CC2)C(=O)c2c(O)cccc2C1=O` came in with an ED50 in the assay on Leishmania donovani of 29.6 µM. Consider `CN1CCN(CCCNC(=O)CCCC2=C(CCCC(=O)NCCCN3CCN(C)CC3)C(=O)c3c(O)cccc3C2=O)CC1`, for which, in the assay with Leishmania donovani, the ED50 is over 59 µM. In addition, in assay [2], the x fold came out at 45. As for `CC1=C(CCC(=O)NCCCNCCCNC(=O)CCC2=C(C)C(=O)c3cccc(O)c3C2=O)C(=O)c2c(O)cccc2C1=O`, in the assay on Leishmania donovani, the ED50 is over 49 µM. For the same compound, the k cat/Km in assay [1] was 4.5 10e4 M-1 s-1. The corresponding values for `CC1=C(CCCCCC(=O)NCCCCNCCCNC(=O)CCCCCC2=C(C)C(=O)c3ccccc3C2=O)C(=O)c2ccccc2C1=O` are 5.4 µM and 4.8 10e4 M-1 s-1.

For the compound `CC1=C(NCCCNCCC/N=C2/C(=O)c3ccccc3C(O)=C2C)C(=O)c2ccccc2C1=O`, the x fold in assay [2] was 4. Compound `CC1=C(CCCC(=O)N2CCN(C)CC2)C(=O)c2ccccc2C1=O` yielded an ED50 in the assay with Leishmania donovani of 32 µM. In the assay with Leishmania donovani, `CC1=C(CCCCC(=O)NCCCNCCCNC(=O)CCCCC2=C(C)C(=O)c3ccccc3C2=O)C(=O)c2ccccc2C1=O` returned an ED50 of over 45 µM. In assay [1], the k cat/Km is 0.8 10e4 M-1 s-1. In the assay with Leishmania donovani, `CC1=C(CCCC(=O)O)C(=O)c2c(O)cccc2C1=O` displayed an ED50 of over 109 µM. The compound `CC1=C(CCCCC(=O)NCCCNCCCNC(=O)CCCCC2=C(C)C(=O)c3cccc(O)c3C2=O)C(=O)c2c(O)cccc2C1=O` returned an ED50 in the assay on Leishmania donovani of 11.1 µM. Also, the k cat/Km in assay [1] is 11.4 10e4 M-1 s-1. The corresponding values for `CC1=C(CCCC(=O)NCCCCNCCCNC(=O)CCCC2=C(C)C(=O)c3cccc(O)c3C2=O)C(=O)c2c(O)cccc2C1=O` are over 46 µM and 3.6 10e4 M-1 s-1. For the compound `CC1=C(NCCCN2CCN(CCCN)CC2)C(=O)c2c(O)cccc2C1=O`, the x fold in assay [2] worked out at 6.4. With `CC1=C(CCCCC(=O)O)C(=O)c2c(O)cccc2C1=O`, in the assay on Leishmania donovani, the ED50 stood at 56 µM. Same read-out and setting: as for `CN1CCN(CCCNC(=O)CCC2=C(CCC(=O)NCCCN3CCN(C)CC3)C(=O)c3c(O)cccc3C2=O)CC1`, the figure is over 50 µM.

Take `CN(C)CCCN1CCN(CC2=C(N3CCN(CCCN(C)C)CC3)C(=O)c3ccccc3C2=O)CC1`: in assay [2], the x fold was found to be 3.9. Compound `CN1CCN(C(=O)CCCC2=C(CCCC(=O)N3CCN(C)CC3)C(=O)c3c(O)cccc3C2=O)CC1` had an ED50 with Leishmania donovani of over 48 µM. The x fold in assay [2] is 220. Consider `CC1=C(CCCCNC(=O)OC(C)(C)C)C(=O)c2c(O)cccc2C1=O`, for which the ED50 in the assay with Leishmania donovani was found to be 14.2 µM. For the compound `CC1=C(CCCC(=O)NCCCNCCCNC(=O)CCCC2=C(C)C(=O)c3cccc(O)c3C2=O)C(=O)c2c(O)cccc2C1=O`, the ED50 with Leishmania donovani worked out at 46.7 µM. The k cat/Km in assay [1] was 6.5 10e4 M-1 s-1.

As to `CC1=C(CCC(=O)N2CCN(C)CC2)C(=O)c2c(O)cccc2C1=O`, the ED50 in the assay on Leishmania donovani is over 88 µM. Further, the x fold in assay [2] amounted to 38. In turn, `O=C(O)CCCCC1=C(CCCCC(=O)O)C(=O)c2c(O)cccc2C1=O` displayed an ED50 in the assay with Leishmania donovani of over 80 µM. Take `CC1=C(CCC(=O)N2CCN(C)CC2)C(=O)c2ccccc2C1=O`: the ED50 with Leishmania donovani is 87 µM. In assay [2], the x fold worked out at 19.

Take `CC1=C(NCCCNCCCCNCCCN)C(=O)c2c(O)cccc2C1=O`: in the assay with Leishmania donovani, the ED50 was over 30 µM. In turn, `CC1=C(CCCCCC(=O)NCCCN2CCN(CCCNC(=O)CCCCCC3=C(C)C(=O)c4cccc(O)c4C3=O)CC2)C(=O)c2c(O)cccc2C1=O` displayed an ED50 with Leishmania donovani of 17.4 µM. Besides, the k cat/Km in assay [1] was 16.8 10e4 M-1 s-1. Regarding `CC1=C(NCCCNCCCN)C(=O)c2c(O)cccc2C1=O`, in the assay with Leishmania donovani, the ED50 is over 30 µM. Also, in assay [2], the x fold is 2.

In the case of `CC1=C(CCCCC(=O)NCCCCNCCCNC(=O)CCCCC2=C(C)C(=O)c3ccccc3C2=O)C(=O)c2ccccc2C1=O`, the ED50 with Leishmania donovani amounted to 11.9 µM. The k cat/Km in assay [1] is 5.8 10e4 M-1 s-1. `CC1=C(NCCCCN)C(=O)c2ccccc2C1=O` displayed an ED50 with Leishmania donovani of over 12.5 µM.

Regarding `CN1CCN(CCCNC(=O)CCCCC2=C(CCCCC(=O)NCCCN3CCN(C)CC3)C(=O)c3c(O)cccc3C2=O)CC1`, in the assay with Leishmania donovani, the ED50 worked out at 38.2 µM. Compound `CC1=C(CCC(=O)NCCCCNCCCNC(=O)CCC2=C(C)C(=O)c3cccc(O)c3C2=O)C(=O)c2c(O)cccc2C1=O` returned an ED50 in the assay with Leishmania donovani of over 48 µM. Moreover, the k cat/Km in assay [1] is 7.7 10e4 M-1 s-1. With `CC1=C(CCCCCC(=O)O)C(=O)c2c(O)cccc2C1=O`, the ED50 in the assay with Leishmania donovani came to 28 µM.
